Blank lines part the entries; values can stand above or below the compound they belong to. Activity calls are given as the source filed them. No cut-off for these calls is given here.
Columns and labels:
[1] = biological target: T1, Cysteine protease ATG4B (Homo sapiens) (UniProt Q9Y4P1); experiment: Inhibition of human recombinant GST-tagged Atg4B expressed in Escherichia coli after 2 to 20 hrs by fluorescence assay
T1 sequence (whole entry): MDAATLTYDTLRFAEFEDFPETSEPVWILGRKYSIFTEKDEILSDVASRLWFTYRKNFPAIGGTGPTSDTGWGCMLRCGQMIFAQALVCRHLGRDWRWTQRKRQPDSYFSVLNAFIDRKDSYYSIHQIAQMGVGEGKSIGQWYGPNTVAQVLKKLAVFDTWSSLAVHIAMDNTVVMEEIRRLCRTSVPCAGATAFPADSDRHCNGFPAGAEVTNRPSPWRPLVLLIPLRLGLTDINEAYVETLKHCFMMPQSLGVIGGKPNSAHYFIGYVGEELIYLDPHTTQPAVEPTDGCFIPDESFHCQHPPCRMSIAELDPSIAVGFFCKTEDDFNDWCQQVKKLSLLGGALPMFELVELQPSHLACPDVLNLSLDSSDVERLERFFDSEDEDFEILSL
Summary of the method: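 Fluorogenic peptides of 8, 10, 12 or 16 residues matching pro-LC3B Glu105–Gly120 (N-terminal to scissile Gly120), each C-terminally capped with an aminocarboxycoumarin (ACC) tag. Cleavage by Atg4B at about 20 nM was followed by fluorescence release for up to 20 h.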

Cysteine protease ATG4B [2] = biological target: T2, Cysteine protease ATG4B (Homo sapiens, UniProt Q9Y4P1); experiment: Inhibition of Atg4B (unknown origin) using YFP-LC3B-EmGFP as substrate after 40 mins by FRET-based assay
T2 sequence (Q9Y4P1 whole entry): T1 sequence (whole entry)

Cysteine protease ATG4B [3] = biological target: T2, Cysteine protease ATG4B; experiment: Inhibition of human recombinant GST-tagged Atg4B expressed in Escherichia coli using LC3B-GST as substrate after 6 mins by SDS-PAGE assay
Cysteine protease ATG4B [4] = biological target: T2, Cysteine protease ATG4B; experiment: Inhibition of wild type recombinant Atg4B (unknown origin) expressed in Escherichia coli BL21 DE3 using N-terminal His6-tagged LC3B-PLA2 as substrate after 60 mins by NBD-C6-HPC dye-based fluorescence assay
[5] = biological target: T1, Cysteine protease ATG4B (Homo sapiens); experiment: Inhibition of human recombinant GST-tagged Atg4B expressed in Escherichia coli at 4 mM using LC3B-GST as substrate preincubated up to 20 mins followed by substrate addition measured after 6 mins by SDS-PAGE assay
[6] = biological target: T1, Cysteine protease ATG4B (Homo sapiens); experiment: Inhibition of human recombinant GST-tagged Atg4B expressed in Escherichia coli at 5 mM preincubated for 15 mins followed by LC3B-GST substrate addition after 6 mins by SDS-PAGE assay
Summary of the method: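 Enzyme (0.625 ng/µL Atg4B, Tris-HCl buffer) was preincubated with inhibitor for 15 min before [LC3B-GST] (0.4 µg/µL) was added for 6 min. Samples were separated by SDS-PAGE and stained with Oriole. Densitometric optical densities of intact fusion protein, GST and LC3B gave percent uncleaved substrate.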

[7] = biological target: T1, Cysteine protease ATG4B (Homo sapiens); experiment: Inhibition of human recombinant GST-tagged Atg4B expressed in Escherichia coli at 20 mM using LC3B-GST as substrate measured after 6 mins by SDS-PAGE assay
Summary of the method: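 Atg4B at 0.625 ng/µL in Tris-HCl was mixed with inhibitor without preincubation. [LC3B-GST] at 0.4 µg/µL was then added for 6 min. Products were resolved by SDS-PAGE and stained with Oriole fluorescent gel stain. Percent uncleaved substrate was taken by densitometry as OD(LC3B-GST)/[OD(LC3B-GST)+OD(GST)+OD(LC3B)]×100.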

[8] = biological target: T1, Cysteine protease ATG4B (Homo sapiens); experiment: Inhibition of human recombinant GST-tagged Atg4B expressed in Escherichia coli at 4 mM preincubated for 15 mins followed by LC3B-GST substrate addition after 6 mins by SDS-PAGE assay
Summary of the method: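 Recombinant human Atg4B (E. coli-expressed) at 0.625 ng/µL, preincubated 15 min with inhibitor. Then LC3B-GST (0.4 µg/µL) added in Tris-HCl buffer and incubated 6 min. Products resolved by SDS-PAGE and stained with Oriole. % uncleaved substrate derived by densitometry as OD(LC3B-GST)/(sum of all bands). Single representative experiment.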

[9] = biological target: T1, Cysteine protease ATG4B (Homo sapiens); experiment: Inhibition of human recombinant GST-tagged Atg4B expressed in Escherichia coli at 40 mM using LC3B-GST as substrate measured after 6 mins by SDS-PAGE assay
Summary of the method: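 Recombinant human Atg4B (E. coli) at 0.625 ng/µL, with inhibitor dilutions of 0–40 mM, either preincubated 15 min or not preincubated. LC3B-GST (0.4 µg/µL) added in Tris-HCl buffer for 6 min. SDS-PAGE separation and Oriole staining followed. % uncleaved fusion protein derived from band optical densities. Single representative experiment.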

SMILES: Cc1sc2nc(C3CCCCC3)nc(SCC(=O)N3CC(=O)Nc4ccccc43)c2c1C
inhibition [1]: Active

SMILES: CCN1C(=O)C=CC1=O
inhibition [5]: Active
inhibition [6]: Active
inhibition [7]: Active

SMILES: NC(=O)CI
inhibition [8]: Active
inhibition [9]: Active

SMILES: Cc1cc(O)c2c(=O)c3c(O)cc(O)c4c5c(O)cc(O)c6c(=O)c7c(O)cc(C)c8c1c2c(c34)c(c78)c65 [HYPERICIN]
IC50 (Cysteine protease ATG4B [2]): 57 µM

The next lines start with the values.

IC50 (Cysteine protease ATG4B [2]): 1.3 µM
IC50 (Cysteine protease ATG4B [3]): 38 to 45 µM
SMILES: O=C(O)C1=CC(=C(c2ccc(O)c(C(=O)O)c2)c2ccc(O)c(C(=O)O)c2)C=CC1=O [AURINTRICARBOXYLIC ACID]

IC50 (Cysteine protease ATG4B [4]): 5.5 µM
inhibition [1]: Active
SMILES: O=c1oc2c(O)c(O)cc3c(=O)oc4c(O)c(O)cc1c4c23 [ELLAGIC ACID]

IC50 (Cysteine protease ATG4B [4]): 2.3 µM
SMILES: O=C(O)c1cc(O)c(=O)c2c(O)c(O)ccc2c1 [7-DESHYDROXYPYROGALLIN-4-CARBOXYLIC ACID]

IC50 (Cysteine protease ATG4B [2]): 0.63 µM
SMILES: O=C(N[C@@H](Cc1ccccc1)C(=O)CCl)OCc1ccccc1

Reference: ChEMBL document CHEMBL3870318, “Inhibitor screening and enzymatic activity determination for autophagy target Atg4B using a gel electrophoresis-based assay” (Eur J Med Chem, 2016)
